The text below walks through data of ChEMBL document CHEMBL1125192, “Analogues of the 5-HT1A serotonin antagonist 1-(2-methoxyphenyl)-4-[4-(2-phthalimido)butyl]piperazine with reduced alpha 1-adrenergic affinity” (J Med Chem, 1991).

By pKi is commonly meant the negative decadic logarithm of the Ki, by convention in mol/L. One may read the Ki as a dissociation constant, usually derived from enzyme kinetics or from competition with a known ligand.

The structures appear in SMILES notation. pKi: −log10 of the molar value.

Test [1] concerns the target Serotonin 1a (5-HT1a) receptor/Adrenergic receptor alpha-1 (Rattus norvegicus) (UniProt P15823+P23944+P43140+P19327). The test is described as follows: Ratio of Ki value for alpha-1 receptor to that of 5-HT1A receptor. Format: protein assay. The essentials:
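Ratio of two radioligand binding Ki values. 5-HT1A binding used 0.1 nM [3H]-8-OH-DPAT with rat hippocampal homogenate (6 mg), and 10 μM 8-OH-DPAT defined nonspecific binding. α1-adrenergic binding used 1.0 nM [3H]WB4101 plus 100 nM 8-OH-DPAT with rat frontal cortex (10 mg), and 1 μM prazosin defined nonspecific binding.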

The target of test [2] is T1, 5-hydroxytryptamine receptor 1A (Rattus norvegicus, UniProt P19327).
T1 sequence (P19327 whole entry): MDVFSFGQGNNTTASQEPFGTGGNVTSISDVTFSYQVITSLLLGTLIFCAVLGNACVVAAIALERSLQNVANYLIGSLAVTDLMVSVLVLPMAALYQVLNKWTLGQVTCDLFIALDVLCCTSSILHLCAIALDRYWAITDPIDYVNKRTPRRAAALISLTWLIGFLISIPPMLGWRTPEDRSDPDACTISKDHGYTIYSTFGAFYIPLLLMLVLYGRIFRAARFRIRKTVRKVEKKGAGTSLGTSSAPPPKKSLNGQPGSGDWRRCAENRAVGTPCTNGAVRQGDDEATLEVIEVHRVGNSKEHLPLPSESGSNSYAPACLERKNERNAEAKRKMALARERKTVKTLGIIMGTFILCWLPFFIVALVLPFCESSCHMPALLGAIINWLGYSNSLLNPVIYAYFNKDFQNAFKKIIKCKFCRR
The test is described as follows: Binding affinity towards 5-hydroxytryptamine 1A receptor of rat hippocampus using [3H]-8-hydroxy-2-(di-n-propylamine) tetralin (8-OH-DPAT) as a radioligand. The test is classed as tissue-based.

The target in test [3] is T2, Adrenergic receptor alpha-1 (Rattus norvegicus, UniProt P15823+P23944+P43140).
T2 sequence (P15823 whole entry): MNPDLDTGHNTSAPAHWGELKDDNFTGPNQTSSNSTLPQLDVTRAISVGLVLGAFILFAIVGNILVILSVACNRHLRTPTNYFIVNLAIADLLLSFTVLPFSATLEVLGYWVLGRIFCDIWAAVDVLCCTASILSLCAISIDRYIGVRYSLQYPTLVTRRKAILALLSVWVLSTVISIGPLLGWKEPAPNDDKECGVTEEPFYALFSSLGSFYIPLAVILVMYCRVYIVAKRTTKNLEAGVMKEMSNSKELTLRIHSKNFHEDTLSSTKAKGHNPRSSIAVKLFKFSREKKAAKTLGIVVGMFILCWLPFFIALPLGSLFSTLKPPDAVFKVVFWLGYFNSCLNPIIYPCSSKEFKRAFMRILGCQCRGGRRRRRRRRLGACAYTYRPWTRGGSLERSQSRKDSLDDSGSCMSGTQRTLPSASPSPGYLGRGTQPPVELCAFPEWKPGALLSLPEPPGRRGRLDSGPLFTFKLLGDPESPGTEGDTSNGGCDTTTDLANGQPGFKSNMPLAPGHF
T2 sequence (P23944 whole entry): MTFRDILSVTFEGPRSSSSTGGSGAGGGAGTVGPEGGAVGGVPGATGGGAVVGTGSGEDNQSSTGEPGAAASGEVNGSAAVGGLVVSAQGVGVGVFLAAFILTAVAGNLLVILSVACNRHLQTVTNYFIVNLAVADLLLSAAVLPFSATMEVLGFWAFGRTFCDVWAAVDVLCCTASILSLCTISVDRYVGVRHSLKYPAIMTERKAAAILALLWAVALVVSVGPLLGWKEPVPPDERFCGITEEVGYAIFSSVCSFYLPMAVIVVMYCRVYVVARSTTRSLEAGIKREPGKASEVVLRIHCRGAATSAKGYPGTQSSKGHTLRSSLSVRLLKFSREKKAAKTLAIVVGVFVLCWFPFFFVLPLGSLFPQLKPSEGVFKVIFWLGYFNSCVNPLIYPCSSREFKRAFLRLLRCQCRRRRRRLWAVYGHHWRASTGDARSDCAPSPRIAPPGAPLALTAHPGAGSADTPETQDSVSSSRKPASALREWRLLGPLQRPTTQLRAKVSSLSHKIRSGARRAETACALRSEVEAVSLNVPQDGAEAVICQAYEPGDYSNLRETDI
T2 sequence (P43140 whole entry): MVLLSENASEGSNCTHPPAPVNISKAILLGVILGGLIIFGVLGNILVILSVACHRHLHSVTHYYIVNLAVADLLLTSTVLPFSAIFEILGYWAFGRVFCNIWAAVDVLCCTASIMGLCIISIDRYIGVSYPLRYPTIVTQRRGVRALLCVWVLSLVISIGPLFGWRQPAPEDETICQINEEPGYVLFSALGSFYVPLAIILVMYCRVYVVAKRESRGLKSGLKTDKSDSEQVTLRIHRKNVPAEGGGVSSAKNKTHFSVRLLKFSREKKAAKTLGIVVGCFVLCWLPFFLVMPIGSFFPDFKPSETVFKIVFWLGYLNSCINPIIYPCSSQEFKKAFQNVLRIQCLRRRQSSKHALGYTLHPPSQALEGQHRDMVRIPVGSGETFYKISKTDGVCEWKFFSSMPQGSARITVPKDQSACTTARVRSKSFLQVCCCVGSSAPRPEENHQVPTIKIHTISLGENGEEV
The test is described as follows: Binding affinity towards alpha-1 adrenergic receptor of rat frontal cortex using [3H]- WB- 4101 as a radioligand. Format: tissue-based.

For the next test, the target named is Adrenergic receptor beta (Rattus norvegicus, UniProt P18090+P10608+P26255). The test is described as follows: Binding affinity towards beta adrenergic receptor using [3H]DHA as radioligand. Format: protein assay. The essentials: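 Homogenized rat frontal cortex (5 mg) labelled with 1 nM [3H]DHA; 1 μM propranolol for nonspecific binding.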
Test [4] deals with Serotonin 2 (5-HT2) receptor (Rattus norvegicus, UniProt P30994+P08909+P14842). Kind of test: Binding affinity towards 5-hydroxytryptamine 2 receptor using [3H]DOB as. Format: protein assay. Put shortly:
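[3H]DOB at 0.4 nM on 15 mg homogenized rat frontal cortex; nonspecific binding set with 1 μM cinanserin.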

Another test concerns the target D(2) dopamine receptor (Bos taurus, UniProt P20288). Kind of test: Binding affinity towards D2-dopaminergic receptor using [3H]NMSP as radioligand. The essentials:
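Calf caudate (2 mg) with 1 nM [3H]NMSP in 140 mM NaCl; nonspecific binding defined by 10 μM sulpiride.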

The next test addresses D(1A) dopamine receptor (Rattus norvegicus, UniProt P18901). Kind of test: Binding affinity towards Dopamine receptor D1 using [3H]SCH-23390 as radioligand. The essentials:
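Homogenized rat striatum (2 mg), 1 nM [3H]SCH-23390 with 20 nM ketanserin added; 1 μM SCH-23390 defined nonspecific binding.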

Test [5] deals with T3, 5-hydroxytryptamine receptor 2C (Rattus norvegicus, UniProt P08909).
T3 sequence (P08909 whole entry): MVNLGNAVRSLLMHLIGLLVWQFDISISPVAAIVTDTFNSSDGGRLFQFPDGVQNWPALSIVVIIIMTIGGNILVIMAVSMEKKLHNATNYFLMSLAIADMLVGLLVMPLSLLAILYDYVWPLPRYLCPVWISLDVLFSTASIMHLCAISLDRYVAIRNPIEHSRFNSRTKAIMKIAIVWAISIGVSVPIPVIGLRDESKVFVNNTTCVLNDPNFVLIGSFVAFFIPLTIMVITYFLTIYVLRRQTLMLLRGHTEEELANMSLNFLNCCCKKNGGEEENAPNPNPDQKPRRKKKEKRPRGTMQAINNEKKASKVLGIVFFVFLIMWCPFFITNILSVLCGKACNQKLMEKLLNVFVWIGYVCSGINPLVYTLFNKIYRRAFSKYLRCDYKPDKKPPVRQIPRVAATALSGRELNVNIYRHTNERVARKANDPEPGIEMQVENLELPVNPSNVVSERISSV
The test is described as follows: Binding affinity towards 5-hydroxytryptamine 1C receptor using [3H]mesulergine as radioligand. Put shortly:
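Homogenized rat frontal cortex (10 mg) with 1.0 nM [3H]mesulergine plus 10 nM spiperone; 10 μM 5-HT defined nonspecific binding.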

For test [6], the target named is 5-hydroxytryptamine receptor 1B (Rattus norvegicus, UniProt P28564). The test is described as follows: Binding affinity towards 5-hydroxytryptamine 1B receptor using [3H]5-HT as radioligand.
Chain of 5-hydroxytryptamine receptor 1B (P28564 whole entry): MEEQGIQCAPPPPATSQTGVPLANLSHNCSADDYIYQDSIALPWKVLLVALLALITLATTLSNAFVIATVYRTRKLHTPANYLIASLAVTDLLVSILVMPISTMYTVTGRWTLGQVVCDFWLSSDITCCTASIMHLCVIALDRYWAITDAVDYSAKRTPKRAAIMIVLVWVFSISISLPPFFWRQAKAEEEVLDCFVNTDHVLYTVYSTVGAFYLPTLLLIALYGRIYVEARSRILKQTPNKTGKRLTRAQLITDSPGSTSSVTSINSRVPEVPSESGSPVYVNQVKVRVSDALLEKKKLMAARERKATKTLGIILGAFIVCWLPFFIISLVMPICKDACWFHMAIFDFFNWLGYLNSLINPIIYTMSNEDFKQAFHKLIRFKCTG

Chain of D(2) dopamine receptor (P20288 whole entry): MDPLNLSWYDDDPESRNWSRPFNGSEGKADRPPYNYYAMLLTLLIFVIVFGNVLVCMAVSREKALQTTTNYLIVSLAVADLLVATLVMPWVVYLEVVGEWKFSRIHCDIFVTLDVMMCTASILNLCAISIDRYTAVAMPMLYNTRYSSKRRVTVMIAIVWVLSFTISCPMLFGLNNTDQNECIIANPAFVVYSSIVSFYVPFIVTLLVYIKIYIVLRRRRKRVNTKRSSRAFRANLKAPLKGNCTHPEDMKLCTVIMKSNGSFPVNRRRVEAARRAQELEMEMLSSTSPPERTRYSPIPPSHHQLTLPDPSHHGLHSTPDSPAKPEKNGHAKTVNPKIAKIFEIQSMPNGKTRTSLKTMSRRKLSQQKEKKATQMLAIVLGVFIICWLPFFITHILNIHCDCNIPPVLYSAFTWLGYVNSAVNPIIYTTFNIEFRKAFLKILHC
Chain of D(1A) dopamine receptor (P18901 whole entry): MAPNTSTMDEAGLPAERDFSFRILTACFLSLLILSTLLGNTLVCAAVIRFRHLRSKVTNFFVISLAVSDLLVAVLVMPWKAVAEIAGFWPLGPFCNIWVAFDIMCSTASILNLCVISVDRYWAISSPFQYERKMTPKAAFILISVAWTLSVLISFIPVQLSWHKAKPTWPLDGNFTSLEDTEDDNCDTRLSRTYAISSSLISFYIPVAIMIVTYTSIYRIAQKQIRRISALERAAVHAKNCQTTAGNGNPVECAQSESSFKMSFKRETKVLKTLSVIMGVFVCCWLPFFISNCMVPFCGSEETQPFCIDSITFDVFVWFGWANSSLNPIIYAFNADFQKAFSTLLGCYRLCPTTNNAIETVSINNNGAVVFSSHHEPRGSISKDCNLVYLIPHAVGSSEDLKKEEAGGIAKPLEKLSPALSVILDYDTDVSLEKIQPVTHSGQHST

Take `COc1ccccc1N1CCN(CCCCNC(=O)c2ccc(I)cc2)CC1`: in test [1], the Selectivity came to 4. In test [2], this compound had a pKi of 8.40. This compound returned a Ki in test [3] of 15 nM.
Consider `COc1ccccc1N1CCN(CCCCNC(=O)CCCc2ccccc2)CC1`, for which, in test [1], the Selectivity came to 7. In addition, the Ki in test [3] amounted to 84 nM.
With `COc1ccccc1N1CCN(CCCCNC(=O)C(C)(C)C)CC1`, the Selectivity in test [1] was found to be 74. The compound further gave a pKi in test [2] of 9.00. This compound also gave an inhibition constant (Ki) in test [3] of 74 nM.
Take `COc1ccccc1N1CCN(CCCCNC(=O)c2ccc([N+](=O)[O-])cc2)CC1`: the Selectivity in test [1] came to 3. In test [2], this compound gave a negative-log Ki (pKi) of 8.36. The compound further displayed a Ki in [3] of 14 nM.
On the same counts, the results for `COc1ccccc1N1CCN(CCCCNC(=O)c2ccc(Cl)c(Cl)c2)CC1` are 11, 8.70 and 21 nM.
`CCCCC(=O)NCCCCN1CCN(c2ccccc2OC)CC1`: the Selectivity in test [1] is 11. Also, the negative-log Ki (pKi) in [2] is 8.12. For the same compound, the inhibitory constant (Ki) in test [3] was determined as 84 nM.
In the case of `O=C1c2ccccc2C(=O)N1CCCCN1CCN(c2ccc([N+](=O)[O-])cc2)CC1`, the Selectivity in test [1] worked out at 0.4. Moreover, the pKi in test [2] was 6.00. The compound further returned a Ki in [3] of 378 nM.
Turning to `COc1ccccc1N1CCN(CCCCNC(=O)c2ccc(N)cc2)CC1`, the Selectivity in test [1] turned out to be 4. The negative-log Ki (pKi) in [2] is 8.20. In test [3], this compound displayed a Ki of 23 nM.
On the same counts, the results for `COc1ccc(OC)c(N2CCN(CCCCN3C(=O)c4ccccc4C3=O)CC2)c1` are 0.7, 7.66 and 15 nM.
In the case of `O=C1c2ccccc2C(=O)N1CCCCN1CCN(c2cccc3ccccc23)CC1`, the Selectivity in test [1] was 22. Also, the Ki in test [3] is 22 nM.
For `COc1ccccc1N1CCN(CCCCNC(=O)c2ccc(O)cc2)CC1`, the Selectivity in [1] is 3. The compound further showed a pKi in test [2] of 8.27. This compound also registered a Ki in test [3] of 17 nM.
For `COc1ccccc1N1CCN(CCCCNC(=O)C23C[C@H]4C[C@@H](C2)C[C@@H](C3)C4)CC1`, the Ki is recorded as 1020 nM on Adrenergic receptor beta, 34 nM in test [4] and 64 nM in [3]. Moreover, the negative logarithm of the Ki (pKi) on D(2) dopamine receptor is 8.57; at D(1A) dopamine receptor, < 6.00; in test [2], 9.40; in test [5], 6.65; in test [6], 6.05.
With `O=C1c2ccccc2C(=O)N1CCCCN1CCN(c2ccccc2[N+](=O)[O-])CC1`, the Selectivity in test [1] came to 6. This compound gave a negative logarithm of the Ki (pKi) in [2] of 8.40. The compound further registered a Ki in [3] of 25 nM.
In the case of `COc1ccccc1N1CCN(CCCCNC(=O)c2ccc(Cl)cc2)CC1`, the Selectivity in test [1] was determined as 6. The pKi in test [2] was 8.44. In test [3], this compound gave an inhibition constant Ki of 23 nM.
Consider `O=C(NCCCCN1CCN(c2cccc3ccccc23)CC1)C12C[C@H]3C[C@@H](C1)C[C@@H](C2)C3`, for which the Selectivity in test [1] came to 156. In test [2], this compound had a negative-log Ki (pKi) of 9.15. This compound came in with a Ki in [3] of 109 nM.
On to `CC(=O)Nc1ccc(N2CCN(CCCCN3C(=O)c4ccccc4C3=O)CC2)cc1`, for which the negative logarithm of the Ki (pKi) was 6.67 in test [2] and 5.00 in test [3].
